Bioassay records from PubChem BioAssay.
Most compounds without a hit are left out; they make up all but 3.4% or so of the library.
UCH37 inh: blocks the human deubiquitinase UCH37. inhibition, % (test concentration not listed). hit rate 0.33% among 330,000. purified proteasome/UCH37, Ub-AMC cleavage fluorescence. AID 588478;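 active = mean inhibition over replicate wells above about 20%, limit read from the data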;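 also: 0% = compound-free wells with enzyme and 100% = wells lacking proteasome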
Target sequence (Q9Y5K5 whole entry, looked up): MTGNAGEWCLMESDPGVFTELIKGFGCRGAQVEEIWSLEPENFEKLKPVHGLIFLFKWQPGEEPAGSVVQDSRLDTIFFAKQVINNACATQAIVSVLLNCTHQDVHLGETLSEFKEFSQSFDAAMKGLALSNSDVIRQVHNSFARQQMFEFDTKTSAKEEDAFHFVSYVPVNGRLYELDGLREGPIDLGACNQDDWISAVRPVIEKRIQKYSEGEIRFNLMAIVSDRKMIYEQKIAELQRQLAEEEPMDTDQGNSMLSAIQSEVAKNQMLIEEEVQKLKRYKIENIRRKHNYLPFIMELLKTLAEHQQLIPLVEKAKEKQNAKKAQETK
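Material: Human UCH37 enzyme supplied as purified proteasome complex | Schedule: 30 min preincubation with enzyme, 25 min cleavage at room temperature | Detection: AMC fluorescence 355/460 nm | Measure: % inhibition of Ub-AMC cleavage fluorescence | Controls: Wells without proteasome as full block, compound-free enzyme plus substrate as uninhibited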
AHR act: activators of human aryl hydrocarbon receptor. AHR-responsive luciferase reporter cells, luminescence. activation, % at 5 µM. hit rate 2.5% among 320,000. AID 2796; in the data active = activation above about 47%;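 also: 0% = vehicle wells and 100% = reference agonist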
Arr AP2 block: blocks beta-arrestin peptide binding to AP2 adaptin | hit rate 0.31% among 340,000 | inhibition, % at 10 µM | FITC-arrestin peptide / GST-AP2 beads, flow cytometry; AP2 beta2 appendage carries R879A mutation;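 active = inhibition above a set limit, near 3 SD of compounds lacking own fluorescence, cut at about 54% in these data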;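 also: plate controls were DMSO wells for no effect and 5 µM unlabelled arrestin peptide for full effect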
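System: GST-AP2 R879A glutathione beads; medium: PBS, Tween 20 0.05%, BSA 0.1%; reagent: fluorescein-tagged arrestin peptide at 50 nM final; schedule: pre-incubation 12 min, peptide binding 1 h, room temperature; detection: flow cytometry, FL1 (488/535 nm); read-out: inhibition as reduced fluorescein signal on beads, percent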
A3G deaminase: inhibitors of human APOBEC3G DNA deaminase; recombinant A3G, ssDNA deamination FAM/TAMRA fluorescence; inhibition, % at 20 µM; hit rate 0.28% among 330,000; AID 493012;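 active = inhibition of at least 40% at 20 µM, with no more than 30% in the related APOBEC3A deaminase screen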;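 also: plate controls were DMSO wells with A3G for no effect and wells lacking A3G enzyme for full effect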
PolyA inhibitor: blocks polyadenylation in yeast reporter cells; S. cerevisiae SKY197-pL101 polyadenylation reporter, beta-gal luminescence; efflux-impaired pdr1/pdr3 knockout yeast; score 100 = 6 SD above DMSO; activity score, % at 12 µM; hit rate 0.02% among 300,000;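 active = lowest replicate activity score at least 50, where 100 means six control SD above control mean; inconclusive = lowest score under 50 but half or more replicates reach 50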;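 also: yeast exposed to compound for 9 h at 30 °C; higher score means more reporter readthrough which indicates perturbed polyadenylation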
A3A deaminase: inhibitors of human APOBEC3A DNA deaminase. P31941. recombinant A3A, FAM/TAMRA ssDNA deamination fluorescence. inhibition, % at 20 µM. hit rate 0.41% among 330,000. AID 493011;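 active = at least 40% inhibition at 20 µM here, with at most 30% in a related deaminase screen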;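 also: plate controls were A3A with DMSO for no effect and wells lacking A3A enzyme for full effect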
A3G conf: APOBEC3G (human) deaminase inhibition, confirmed; shares compounds with A3G deaminase; recombinant A3G ssDNA deaminase, UDG/FAM-TAMRA fluorescence; inhibition, % at 20 µM; hit rate 72% among 890;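 active = inhibition reaching a set limit in any replicate at 20 µM, the limit being 80% of the first screen's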
UDG ctr A3G: inhibits E. coli UDG, flagging false APOBEC3G inhibitors | shares compounds with A3G deaminase | UDG counterscreen, FAM/TAMRA oligo fluorescence | inhibition, % at 20 µM | 710 tested, under 10 active | AID 504715;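 active = compounds giving 40% or more inhibition at 20 µM in any one of the three replicates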;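 also: plate controls were DMSO wells with UDG and oligo for no effect and DMSO wells lacking both for full effect; inhibitors lower the FAM signal released by uracil excision and alkaline cleavage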
Target sequence (P12295 whole entry, looked up): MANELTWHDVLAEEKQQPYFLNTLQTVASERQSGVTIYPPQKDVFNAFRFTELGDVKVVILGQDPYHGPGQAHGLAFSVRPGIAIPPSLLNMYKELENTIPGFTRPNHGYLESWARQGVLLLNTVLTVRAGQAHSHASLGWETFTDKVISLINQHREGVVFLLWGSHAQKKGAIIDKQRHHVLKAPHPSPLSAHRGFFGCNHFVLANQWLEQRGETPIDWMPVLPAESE
Active calls of the source: *; ! = not active in a repeat.

`NS(=O)(=O)c1ccc(O)c(NC(=O)c2ccc([N+](=O)[O-])o2)c1` gave UCH37 inh 5.5, AHR act 0.8, Arr AP2 block 6.2, A3G deaminase 63.8*, PolyA inhibitor -7.3, A3A deaminase 7.7, A3G conf 28.2* and UDG ctr A3G -12.5.
Screening CC(/C=N/n1c(-c2cccnc2)n[nH]c1=S)=C\c1ccco1 returned AHR act 42.9, Arr AP2 block -10.0, A3G deaminase 70.8*, PolyA inhibitor -5.7, A3A deaminase 14.7, A3G conf 69.9* and UDG ctr A3G -1.7.
O=c1c2cc(F)ccc2sn1-c1ccc(F)cc1 was read as UCH37 inh -0.5, AHR act 10.3, Arr AP2 block 24.3, A3G deaminase 72.3*, A3A deaminase -1.6, A3G conf 78.0* and UDG ctr A3G 0.7.
`CSc1ccccc1NC(=O)Cn1ccsc1=N` gave UCH37 inh 0.0, AHR act -1.0, Arr AP2 block 17.4, A3G deaminase -3.9, PolyA inhibitor -13.2 and A3A deaminase -1.9.
`O=C(CSC1CN(C(c2ccccc2)c2ccccc2)C1)NN=Cc1ccccc1` gave UCH37 inh 5.7.
N#Cc1c(-c2cccnc2)c2c([nH]c1=S)CCCC2 was read as UCH37 inh 0.9, AHR act 1.1, Arr AP2 block 7.2, A3G deaminase 50.3*, PolyA inhibitor 3.5, A3A deaminase -0.6, A3G conf 86.1* and UDG ctr A3G -2.1.
Cc1ccc(NC(=O)C2=CN3CCS(=O)(=O)N=C3C=C2)cc1 was read as UCH37 inh 0.4, AHR act -4.8, Arr AP2 block -14.3, A3G deaminase -2.4 and A3A deaminase -1.6.
`O=C(Nc1ccccc1F)Nc1cc(Cl)ccc1-n1cncn1` gave UCH37 inh 1.6, AHR act 11.3, Arr AP2 block 18.6, A3G deaminase -4.7, PolyA inhibitor -4.7 and A3A deaminase -1.5.
For CC1(CCc2ccccc2)NC(=S)N(c2ccc(Cl)cc2)N1 (stereo unspecified) the results were UCH37 inh 5.0, AHR act 54.5*, Arr AP2 block -2.3, A3G deaminase 56.6*, PolyA inhibitor inconclusive, A3A deaminase 0.8 and A3G conf 12.3.
`CC(C)c1ccc(C=Nn2nnnc2Nc2ccccc2)cc1` gave UCH37 inh -0.5.
For S=c1[nH]c(-c2ccccc2)cn1N=Cc1ccc(Br)cc1 the results were UCH37 inh -24.3.
For COc1ccc(-n2sc3ccc(F)cc3c2=O)cc1 the results were UCH37 inh 3.9, AHR act 17.9, Arr AP2 block 30.4, A3G deaminase 67.0*, A3A deaminase -4.2, A3G conf 81.0* and UDG ctr A3G -1.7.
`Cc1ccc(-c2cc(C(F)F)n3ncc(C(=O)N4CCc5ccccc54)c3n2)cc1` gave UCH37 inh -0.4, AHR act 3.1, Arr AP2 block 12.8, A3G deaminase 1.2, PolyA inhibitor 14.2 and A3A deaminase -1.2.
Screening C=C(C)C(=O)Nc1cccc(C2=NOC3(C2)C[C@@H](C(N)=O)N(C(=O)CCCCC)C3)c1 (stereo partly specified) returned UCH37 inh 1.0, AHR act -0.4, Arr AP2 block -3.9, A3G deaminase 86.3*, PolyA inhibitor -8.9, A3A deaminase 21.9, A3G conf 93.7* and UDG ctr A3G -3.4.
Screening c1ccc2c(c1)nc(N1CCOCC1)c1nnnn12 returned UCH37 inh -1.4, AHR act 21.6, Arr AP2 block 16.5, A3G deaminase -4.1, PolyA inhibitor 7.0 and A3A deaminase -4.4.
For S=c1[nH]nc(-c2ccco2)n1C1CCCCC1 the results were UCH37 inh -2.4, AHR act 0.2, Arr AP2 block 3.2, A3G deaminase 43.7*, PolyA inhibitor 8.2, A3A deaminase -2.4, A3G conf 84.3* and UDG ctr A3G 0.5.
For C=C(C)C(=O)Nc1cccc(C2=NOC3(C2)C[C@@H](C(N)=O)N(C(=O)c2ccc(OC)cc2)C3)c1 (stereo partly specified) the results were UCH37 inh 0.8, AHR act 0.3, Arr AP2 block 32.0, A3G deaminase 80.5*, PolyA inhibitor 4.2, A3A deaminase 24.1 and A3G conf 99.6*.
COc1ccccc1NC(=O)c1ccc2c(c1)N(CC#N)C(=O)C(C)(C)O2 was read as UCH37 inh 5.0, AHR act 62.0*, Arr AP2 block 24.3, A3G deaminase -3.3, PolyA inhibitor -0.2 and A3A deaminase 0.6.
For COc1ccc(C(=O)Nc2ccc(C(C)=NNC(=O)c3ccccc3O)cc2)cc1OC the results were UCH37 inh 3.5.
`Cn1cccc1-c1cc(C(=O)NN=Cc2ccc([N+](=O)[O-])cc2)[nH]n1` gave UCH37 inh 3.1.
CSc1nc2c(c(=O)[nH]c(=O)n2C)n1Cc1ccc(Cl)cc1 was read as UCH37 inh 0.7, AHR act 2.4, Arr AP2 block 28.5, A3G deaminase 53.0*, PolyA inhibitor -2.1, A3A deaminase 1.5, A3G conf 56.2* and UDG ctr A3G -3.2.
Screening O=C(NN=Cc1ccc([N+](=O)[O-])cc1)c1cnccn1 returned UCH37 inh 10.9.
Screening S=c1nc(-c2ccccc2)n(-c2ccccc2)[nH]1 returned UCH37 inh 1.2, AHR act 1.8, Arr AP2 block -4.9, A3G deaminase 48.1*, PolyA inhibitor 18.0, A3A deaminase -5.7, A3G conf 86.7* and UDG ctr A3G -1.8.
For CN1CCc2c(sc(N=Cc3c[nH]c4ccccc34)c2C(N)=O)C1 the results were UCH37 inh 9.5.
Screening COc1cc2cc(CN(Cc3cccs3)C(=S)Nc3cccc(C)c3)c(=O)[nH]c2cc1OC returned AHR act 30.9, A3G deaminase -4.4, PolyA inhibitor -3.7 and A3A deaminase 0.3.
For CC(/C=N/n1c(-c2n[nH]c3c2CCC3)n[nH]c1=S)=C\c1ccco1 the results were AHR act 35.5, Arr AP2 block -6.8, A3G deaminase 55.2*, PolyA inhibitor -12.5, A3A deaminase 14.6, A3G conf 67.9* and UDG ctr A3G -2.7.
For COCCCC/C(=N\OCCN)c1ccc(C(F)(F)F)cc1 the results were AHR act -0.8, Arr AP2 block -1.3, A3G deaminase 81.0*!, PolyA inhibitor -0.5, A3A deaminase 0.3, A3G conf -5.8 and UDG ctr A3G -0.1.
Cc1cc(NS(=O)(=O)c2ccc(NC(=O)c3cnc4sccn4c3=O)cc2)nc(C)n1 was read as UCH37 inh 3.0, AHR act -0.7, Arr AP2 block -1.0, A3G deaminase -2.8, PolyA inhibitor 0.7 and A3A deaminase 3.4.
Cc1cc(C)c2cc3c(N)c(C(=O)N4CCc5ccccc5C4)sc3nc2c1 was read as UCH37 inh -12.1, AHR act 9.6, Arr AP2 block 36.2, A3G deaminase -8.1, PolyA inhibitor 1.5 and A3A deaminase -5.6.
